# Rows were chosen to be rich in hits. Some 1.6% of all compounds tested hit in one or more screens of this group.
# TDP2 absorb: human TDP2 enzyme inhibitors, primary screen, biochemical, epi absorbance, recombinant enzyme. actives 0.34% (n = 370,000). AID 720702, 2013. T5PNP hydrolysis, p-nitrophenol absorbance 415 nm. Tyrosyl-DNA phosphodiesterase 2 (Homo sapiens), O95551. inhibition, % at 12.8 µM;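 active = inhibition above the mean of all tested compounds plus 3 SD, set per campaign, cut at about 25% in these data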;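 also: 0% = DMSO with enzyme and 100% = buffer with substrate but no TDP2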
#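 Material: recombinant human TDP2; quantity: TDP2 enzyme at 120 nM final; medium: Tris-HCl pH 7.5 with MgCl2; compound: single concentration, 12.8 µM nominal, with 1% DMSO; incubation: 2 h enzyme incubation at 37 °C; signal: epi absorbance; measure: percent inhibition; benchmarks: high control without enzyme, low control DMSO plus TDP2; repeats: singlicate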
# LEDGF integ inh: blockers of LEDGF/p75-dependent integrase strand transfer – biochemical, TR-FRET, high throughput, primary screen | HIV-1 integrase (with human LEDGF/p75) | TR-FRET IN-LEDGF/p75 DNA integration, Eu/Cy5 | inhibition, % at 3.7 µM | actives 0.64% (n = 370,000) | AID 743269, 2014;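 active = inhibition above the screen-wide mean plus 3 SD, cut at about 13% in these data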;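 also: signal is the Cy5 over europium emission ratio at 671 and 618 nm; 0% = plate median of compound wells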
# MBD2 inh: inhibitors of MBD2 binding to methylated DNA, primary screen, biochemical, TR-FRET, DNA-binding domain, human. actives 0.31% (n = 370,000). Methyl-CpG-binding domain protein 2 (Homo sapiens), Q9UBB5. inhibition, % at 4.4 µM. AID 686964, 2013. MBD2 binding to methylated oligonucleotide; in the data active = inhibition above about 13%
# Target sequence (Q9UBB5 whole entry, looked up, the tested form may be a part): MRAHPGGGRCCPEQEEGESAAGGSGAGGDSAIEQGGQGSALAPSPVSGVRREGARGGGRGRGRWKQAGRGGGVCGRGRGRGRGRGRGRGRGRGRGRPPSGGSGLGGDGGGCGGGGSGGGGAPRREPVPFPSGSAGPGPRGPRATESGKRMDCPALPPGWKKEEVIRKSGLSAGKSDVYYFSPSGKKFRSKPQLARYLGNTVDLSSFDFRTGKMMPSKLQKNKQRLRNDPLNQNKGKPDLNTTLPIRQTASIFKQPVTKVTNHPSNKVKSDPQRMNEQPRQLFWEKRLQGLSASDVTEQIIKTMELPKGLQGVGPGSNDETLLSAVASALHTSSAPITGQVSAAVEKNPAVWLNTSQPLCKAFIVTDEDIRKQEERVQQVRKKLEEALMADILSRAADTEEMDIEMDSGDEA
# UHRF1 MBD2 ctr: UHRF1 methylated DNA binding inhibitors, primary screen, counter-screen for MBD2 inhibitor project, biochemical, TR-FRET, human UHRF1, single concentration; E3 ubiquitin-protein ligase UHRF1 (Homo sapiens), Q96T88; UHRF1 binding to methylated oligo; inhibition, % at 4.4 µM; actives 0.75% (n = 370,000); in the data active = inhibition above about 21%;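 also: UHRF1 SRA domain binding a hemimethylated CpG hairpin DNA probe; 0% = median of test compound wells and 100% = reference inhibitor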
# Numbers without * were called inactive.
SMILES,TDP2 absorb,LEDGF integ inh,MBD2 inh,UHRF1 MBD2 ctr
Cn1cc(S(=O)(=O)Oc2ccccc2)c(=O)n(C)c1=O,1,-6,4,28*
CCOC(=O)N1CCC2(CC1)NCCc1c2[nH]c2ccccc12,4,0,-3,25*
Cc1nnc(SCC(=O)NC(=O)NCc2ccco2)s1,-17,4,-1,30*
COc1cc2c(cc1OC)C(SC)=NC1(CCCC1)C2,-7,-3,10,27*
CSc1ncccc1C(=O)OCc1ccc(C#N)cc1,16,-2,0,1
COc1ccc(C(=O)N[C@@H]2CC[C@@]34CCCN3C(=O)CCC[C@H]4[C@H]2C)cc1,-3,-1,5,1
N#Cc1ccccc1OCc1cn(CC(=O)c2ccc(O)cc2)nn1,1,3,13,22*
Cc1ccc(-n2c(C)cc(C(=O)NS(=O)(=O)c3ccc(C)cc3)c2C)cc1,-3,1,3,2
O=C(NN1CC(C(=O)OCc2ccccc2F)CC1=O)c1ccccc1 (configuration not stated),1,0,5,22*
COc1cc(-c2c(C(=O)c3ccccc3)[nH]c(N)c2C(=O)NCCc2c[nH]c3ccccc23)ccc1F,2,7,-1,-4
Cc1ccc2occ(/C=N/NC(=O)[C@@H](N)Cc3ccccc3)c(=O)c2c1,15,1,-5,-3
COc1ccc(-c2nnc(SC)nc2-c2ccc(OC)c([N+](=O)[O-])c2)cc1[N+](=O)[O-],7,-2,9,24*
O=C(Nc1ccccc1Oc1ccccc1)NC1CCCCN(Cc2cccc(Cl)c2)C1=O (configuration not stated),-7,7,-6,-3
COc1cc(NCCCCCCN)c2ncccc2c1OC,52*,40*,-6,2
CCOC(=O)c1ccc(NC(=O)c2cc(OC)c(OC)c(OC)c2Br)cc1,1,0,0,-4
CC(=O)c1ccc(-n2c(-c3cc(-c4ccco4)[nH]n3)n[nH]c2=S)cc1,-2,4,-3,0
Cc1cccc(Cn2cc(CN3CC(N(C)CCCOC(=O)c4cc5ccccc5o4)CS3(=O)=O)nn2)c1 (configuration not stated),5,3,0,12
O=c1c2cnn(-c3ccccc3)c2ncn1CCc1ccccc1,11,1,2,47*
COc1ccc(CCCNC(=O)C2CCC(=O)N(Cc3ccc(Cl)cc3)C2)cc1 (configuration not stated),-11,-3,4,26*
CCOC(=O)CCCNC(=O)O[C@@H]1CC[C@@]23CCCN2C(=O)CCC[C@H]3C1,-5,2,-3,-2
CCCc1cc(=O)oc2cc(C)c(CN3CCCC3)c(O)c12,4,13*,7,10
COC(=O)CN1CCN(C(=O)c2nocc2C)CC1,3,-2,-1,3
COc1ccc(-c2sc3cc(OC)c(OC)cc3c2C#CCO)cc1,-10,3,7,22*
O=S1(=O)c2ccccc2OC(COCc2ccccc2)CN1C1CC1 (configuration not stated),-4,2,7,26*
CCOc1ccc(NC(=S)C(C#N)=C2N(C)c3ccccc3N2C)cc1,0,-6,1,22*
SMILES,TDP2 absorb,LEDGF integ inh,MBD2 inh,UHRF1 MBD2 ctr
COc1ccccc1N1CCN(S(=O)(=O)c2ccc3c(c2)NC(=O)C(C)S3)CC1 (configuration not stated),-20,4,-2,0
CCCN1CCc2c(sc(NC(=S)NC(=O)c3ccccc3)c2C#N)C1,2,-3,15*,17
CCc1nnc(N/N=C/c2c(C)[nH]c3ccccc23)n1N,59*,68*,0,11
COc1ccc(CNCC#Cc2ccccc2)c(OC)c1,1,0,5,3
C[C@@H]1CN([C@H](C)CO)S(=O)(=O)c2ccc(Br)cc2O[C@@H]1CN(C)Cc1ccc(-c2ccccc2)cc1,-2,-5,13,21*
O=C(O)CCN(Cc1ccccc1)S(=O)(=O)c1ccc(Cl)cc1F,-16,5,2,7
CCCCNC(=O)N1CCCC1C(=O)Nc1cccc(OC)c1 (configuration not stated),2,0,2,-1
COC(=O)[C@@]1(Sc2ccc(C)cc2)CC(=O)N[C@@H]1c1ccc(C(F)(F)F)cc1,-4,-2,8,23*
C=CCN1C(=O)[C@@H](CC(=O)NCC23CC4CC(CC(C4)C2)C3)[C@]2(C(=O)OCC)CCCCC/C=C/12,-1,-2,1,1
Cc1ccc(COC(=O)c2cccc(S(=O)(=O)N3CCCCCC3)c2)cc1,-7,3,8,25*
C=CCSC1=N/C(=C\c2ccc3c(c2)OCO3)C(=O)S1,7,2,0,3
O=C1Cc2ccccc2C(=O)N1c1ccc(F)cc1Cl,-16,11,13,37*
COc1ccc(Cl)cc1NC(=O)Cn1c(=O)n2nc(C)nc2c2ccccc21,4,-2,3,70*
Cn1c(=O)c2[nH]c(SCC(=O)NCCc3ccc(F)cc3)nc2n(C)c1=O,12,-2,0,1
CCN(C[C@H]1N[C@@](C)(C(=O)OC)[C@H]2C(=O)N(C)C(=O)[C@@H]12)C(=O)Nc1ccc(F)cc1,-4,-3,2,19

# From PubChem BioAssay
